Test results taken from the EternaBench riboswitch data.

Tested on: MS2 coat protein
Experiment: apparent Kd, MS2 coat protein; higher = weaker binding; RNA-MaP array; FMN 200 µM where present
How it was run: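 Binding was read on Illumina sequencing-chip clusters where stalled E. coli RNA polymerase had transcribed each design. A titration of SNAP-549-labelled MS2 coat protein began at 0.7 or 1.5 nM and doubled to 3 µM, once without ligand and once with constant ligand, in 100 mM Tris-HCl pH 7.5, 80 mM KCl, 4 mM MgCl2, BSA, DTT, yeast tRNA and Tween-20. The apparent Kd is the median of filtered per-cluster binding-curve fits, based on green signal normalised to red-channel RNA signal and control-cluster median Fmax.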

[1] = designed as: OFF switch for flavin mononucleotide, no ligand
[2] = ligand present: flavin mononucleotide, designed as: OFF switch for flavin mononucleotide
[3] = designed as: ON switch for flavin mononucleotide, no ligand
[4] = ligand present: flavin mononucleotide, designed as: ON switch for flavin mononucleotide

Sequence	apparent Kd [1] [nM]	apparent Kd [2] [nM]	apparent Kd [3] [nM]	apparent Kd [4] [nM]
CUGUAUGAUGUAGGAUAUACUUUAAUAUUGUAAGUAGAAGGACAUGAGGAUCACCCAUGUAUAUAAAUUUUAAUUAUUUUUGCG	51.2	39.3		
AAUGGGCACCAGAAGGACAUGAGGAUCACCCAUGUAGGAUAUGGGCGUUGAAGAUGUCUGAUCGAGUUGCUGGAAAGAUAUGGG			311	73.4
GGGUACAUCAGAGGAUAUCAUGUAAAUACAUGAGGAUCACCCAUGUCGAUGGAGACAUCGGAGAUUGAGAAGGCCGAUGUACCG			292	13.4
CAAGGGCAUGAGAAGGCAUAAUUUAUAUUACCACAUGUUUACAUGAGGAUCACCCAUGUUACCUAUGAGGAUAUCAUGCCUACA	12.7	10.2		
GGUACUCAAAGAGUACCUAUACGAACAUGAGGAUCACCCAUGUAGGAUAUGCUACUCAAAGAGUAGCAGAAGGACAUGUGCCUA	18.6	108		
UGAGAGUGAGGAUAUACGUCGCUGGUCCCGAUGGACGCAUGACAUGAGGAUCACCCAUGUAGAAGGCAUUUCCC	33.8	128		
UUUCGGCUAGGAUAUCUGUGCUCGGACAUGAGGAUCACCCAUGUGCGUCAUCACGGAGCCGGAGAAGGAGCUCGUA	15.8	20		
UAAGUUGAGGAGAAGGGAGCACAUGAGGAUCACCCAUGUGGUUCUUUGUGCUCAGGAUAUCCAUGGAGCUCCAACGCGUUCCCG	63.1	10.3		
AAAACAUGAGGAUCACCCAUGUUUAGAUCGGUCGAUAGAGGUGAGGAUAUACUAAGUUAAGGCUGGUAGAAGGCACUGGGUACA			62.4	42
GACAUUGGCAAGAAGGCAAACAUGAGGAUCACCCAUGUUCUGUAUGUAUAUUGAGGAUAUUGCCAAUGUAUGUGGAUCACCCAA	9.44	8.28		
UCGGCGCGAGGAUAUGCGGCUGCUGCUUCGGGCCGUGGCGUACAUGAGGAUCACCCAUGUAGAAGGCGCGCCGC	13.1	14.1		
CGCUACUGCCAGAAGGACAUGAGGAUCACCCAUGUAGGAUAUGGGUGACGAGGACCAGUGUAGAGAAACUACGCUACAGUAGCG			89.4	47.5
AUCAUCUUGUCAGGAUAUGCGUGUCAACGAAAGUAGACAAUCUUAAUAACAUGAGGAUCACCCAUGUAGAAGGGACGAGAUGAU	19.8	21		
GCCAUCGCAUGAGGAUAUGCUCCCGUUUCGGGAGCAGAAGGCAUGUCACAAGACAUGAGGAUCACCCAUGUAGAUAAGAUGGCA			257	9.49
GUGCCUUGGGAGAAGGCCGUAUGCAAAGCAUACGGAGGAUAUCCAUACCGGAAACGGACAUGAGGAUCACCCAUGUGGCACAAA			15.1	6.03
GAGUAGUUAAAAGGAUAUUGAUUAUUGUAGGAUCAAGAAGGUUUUAACAUGAGGAUCACCCAUGUAGGACUAUUCCUGUGAAAA			15.6	12.7
AGUAAACAUGAGGAUCACCCAUGUGGUGGCCCAUGAGGAUAUCCAUGCGCAAUACGCAUAGGAGAAGGCAUAGCCA			62	123
GGUGCGUAUGUGAGGAUAUGCUGGUCCUUGGAUCAGCAGAAGGCACAUGAGGAUCACCCAUGUGGUGUCGUACU	282	26.1		
GCCGGUUCCCUAGGAUAUGUACAUGAGGAUCACCCAUGUGCUUCUAGAGCCGGAGCAGGGCAUGUACAGAAGGAGGGUCGACCC	6.47	7.39		
UCCCAGUAAGGAUAUCAGGCAAGUCUCCGGGAGCUUAGUCGUGAGAAGGUACAUGAGGAUCACCCAUGUGAUUG	58	211		
UUAUUUAGGUAGGAUAUCGAUACCAAUCCCUAUCGAGAAGGGUCUACAUGAGGAUCACCCAUGUUAGCAUGUUU	20.1	21.1		
AUAAGCUCGUCAGGAUAUGCAACACUGUGUAAGCAGUGUGGUAUGAUCACAUGAGGAUCACCCAUGUAGAAGGGACGAGCUUAU	6.53	26.9		
AUCAGCUCGUCAGGAUAUACGUCACUGCAUCAGCAGUGUGGUAAGAUCACAUGAGGAUCACCCAUGUAGAAGGGACGAGCUGAU	22.9	139		
AUCCUGCGAGGAUAUACAUAGUGACGUCUGUUUGGUCUCAAACAUGAGGAUCACCCAUGUAGAAGGUGCGUCAC	66.3	66.5		
